Experimental data reported in ChEMBL document CHEMBL1914308, “N-fused imidazoles as novel anticancer agents that inhibit catalytic activity of topoisomerase IIα and induce apoptosis in G1/S phase” (J Med Chem, 2011).
The source made the active and inactive calls. The rule behind the calls is not given here.

How the values were obtained:
[1] = system: HEK293; assay: Induction of apoptosis in human HEK293 cells assessed as apoptotic cells at 35 uM after 48 hrs by propidium iodide staining-based FACS analysis (reference value: 4.88 +/- 0.8%); assay type: functional
[2] = system: HEK293; assay: Induction of apoptosis in human HEK293 cells assessed as increase in Bax protein expression at 15 to 25 uM after 48 hrs by Western blot analysis; assay type: functional, cell-based
Outline: (§1)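 Whole-cell extracts from HEK 293 cells after 48 h at graded concentrations, Western blotted for caspase-3, Bax, Bcl-XL and PARP (cleaved 86 kDa fragment); β-actin as loading control.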

[3] = system: HEK293; assay: Induction of cell cycle arrest in human HEK293 cells assessed as accumulation at S phase at 35 uM after 48 hrs by propidium iodide staining-based FACS analysis (reference value: 16.91 +/- 1.0%); assay type: functional
[4] = system: HEK293; assay: Cytotoxicity against human HEK293 cells assessed as cell survival at 12 uM after 24 hrs by MTT assay; assay type: functional, cell-based
[5] = system: HEK293; assay: Induction of cell cycle arrest in human HEK293 cells assessed as accumulation at G2/M phase at 35 uM after 48 hrs by propidium iodide staining-based FACS analysis (reference value: 7.5 +/- 1.0%); assay type: functional
[6] = target: T1, DNA topoisomerase 2-alpha (Homo sapiens, UniProt P11388); assay: Inhibition of topoisomerase 2 alpha-mediated DNA relaxation activity in human HEK293 cells assessed as increase in supercoiled DNA at 5 to 25 uM […] by agarose gel electrophoresis; assay type: cell-based
[7] = system: HEK293; assay: Anticlonogenic activity against human HEK293 cells after 48 hrs by crystal violet staining; assay type: functional; details: HEK293, 48 h, read-out: LC50 (the source's name)
Outline: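 HEK 293 and Vero cells were grown in DMEM with 10% FBS and 1% penicillin/streptomycin at 37 °C in 5% CO₂. At 60–70% confluence they were exposed for 48 h to a range of concentrations, diluted in DMEM from 100 mM DMSO stocks. Colony survival is expressed as %. Values are mean ± SD of three independent experiments; LC₅₀ is the concentration killing half the cells.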

[8] = Cytotoxicity against human MCF10A cells assessed as cell survival at 100 uM after 48 hrs by MTT assay; assay type: cell-based, MCF-10A; details: read-out: Survival
[9] = Cytotoxicity activity against african green monkey Vero assessed as cell survival at 100 uM after 48 hrs by MTT assay; assay type: cell-based; details: chlorocebus sabaeus, Vero cells; read-out: Activity
Outline: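 MTT survival of HEK 293 and Vero cells after 48 h with compound at graded concentrations. DMEM, 10% FBS, 37 °C, 5% CO2; dilutions in DMEM from 100 mM DMSO stock, added at 60–70% confluence. Mean ± SD of three independent experiments.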

[10] = system: HEK293; assay: Induction of cell cycle arrest in human HEK293 cells assessed as accumulation at G2/M phase at 15 uM after 48 hrs by propidium iodide staining-based FACS analysis (reference value: 7.5 +/- 1.0%); assay type: functional
[11] = system: HEK293; assay: Induction of apoptosis in human HEK293 cells assessed as increase in apoptotic nuclei at 15 uM after 48 hrs by DAPI staining-based fluorescence microscopic analysis; assay type: functional
Outline: (§2)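 HEK 293 cells exposed 48 h to 0, 15, 25 or 35 μM, nuclei stained with DAPI and apoptotic nuclei counted by fluorescence imaging; three replicates.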

[12] = system: HEK293; assay: Induction of apoptosis in human HEK293 cells assessed as increase in apoptotic nuclei at 25 uM after 48 hrs by DAPI staining-based fluorescence microscopic analysis; assay type: functional; outline: as §2
[13] = system: HEK293; assay: Induction of cell cycle arrest in human HEK293 cells assessed as accumulation at G1 phase at 35 uM after 48 hrs by propidium iodide staining-based FACS analysis (reference value: 61 +/- 0.9%); assay type: functional
[14] = target: T1, DNA topoisomerase 2-alpha; assay: Competitive inhibition of human topoisomerase-2 alpha-ATPase activity by Lineweaver-Burk assay in presence of 200 to 520 uM ATP
Outline: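 Compound at 0, 50, 100, 150 μM, each with ATP at 200–520 μM; 20 min at 37 °C. Released phosphate read by malachite green at OD 620 nm; Lineweaver–Burk analysis, Ki from slope replot.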

[15] = system: HEK293; assay: Induction of cell cycle arrest in human HEK293 cells assessed as accumulation at G1 phase at 25 uM after 48 hrs by propidium iodide staining-based FACS analysis (reference value: 61 +/- 0.9%); assay type: functional
[16] = target: T1, DNA topoisomerase 2-alpha; assay: Inhibition of human topoisomerase 2 alpha-mediated relaxation of pRYG plasmid DNA at 100 uM by agarose gel electrophoresis
Outline: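 250 ng supercoiled pRYG plasmid, 2–4 units hTopoIIα, 100 μM compound, ATP-containing Tris pH 8 buffer, 20 μL, 37 °C 30 min; SDS/proteinase K stop; 1% agarose in TAE without EtBr, post-stained 0.5 μg/mL EtBr; products quantified densitometrically.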

[17] = system: HEK293; assay: Induction of apoptosis in human HEK293 cells assessed as increase in Bax/Bcl-XL ratio at 15 to 25 uM after 48 hrs by Western blot analysis; assay type: functional, cell-based; outline: as §1
[18] = target: T1, DNA topoisomerase 2-alpha; assay: Inhibition of etoposide poisoning activity against human recombinant DNA topoisomerase 2alpha assessed as enhancement of in relaxation of supercoiled plasmid pBR322 DNA at 100 uM after 30 mins by agarose gel electrophoresis
[19] = system: HEK293; assay: Induction of cell cycle arrest in human HEK293 cells assessed as accumulation at G1 phase at 15 uM after 48 hrs by propidium iodide staining-based FACS analysis (reference value: 61 +/- 0.9%); assay type: functional
[20] = system: Vero; assay: Anticlonogenic activity against african green monkey Vero cells assessed as inhibition of colony formation of cells at 20 to 100 uM after 48 hrs by crystal violet staining; assay type: cell-based; details: chlorocebus sabaeus
Outline: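 Clonogenic survival in HEK 293 and Vero cells, 48 h exposure at graded concentrations; % survival plotted; mean ± SD of three independent experiments. Cells grown in DMEM with 10% FBS and 1% antibiotic at 37 °C, 5% CO2; compound diluted from 100 mM DMSO stock into DMEM, added at 60–70% confluence.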

[21] = target: T1, DNA topoisomerase 2-alpha; assay: Inhibition of etoposide poisoning activity against human recombinant DNA topoisomerase 2alpha assessed as enhancement of in relaxation of supercoiled plasmid pBR322 DNA at 200 uM after 30 mins by agarose gel electrophoresis in presence of etoposide
[22] = system: HEK293; assay: Induction of apoptosis in human HEK293 cells assessed as increase in apoptotic nuclei at 35 uM after 48 hrs by DAPI staining-based fluorescence microscopic analysis; assay type: functional; outline: as §2
[23] = target: T1, DNA topoisomerase 2-alpha; assay: Inhibition of topoisomerase 2 alpha-mediated DNA relaxation activity in human HEK293 cells assessed as increase in supercoiled DNA at 35 uM […] by agarose gel electrophoresis; assay type: cell-based
[24] = system: HEK293; assay: Induction of apoptosis in human HEK293 cells assessed as decrease in Bcl-XL protein expression at 15 to 25 uM after 48 hrs by Western blot analysis; assay type: functional, cell-based; outline: as §1
[25] = system: HEK293; assay: Induction of cell cycle arrest in human HEK293 cells assessed as accumulation at S phase at 25 uM after 48 hrs by propidium iodide staining-based FACS analysis (reference value: 16.91 +/- 1.0%); assay type: functional

T1 sequence (P11388 whole entry): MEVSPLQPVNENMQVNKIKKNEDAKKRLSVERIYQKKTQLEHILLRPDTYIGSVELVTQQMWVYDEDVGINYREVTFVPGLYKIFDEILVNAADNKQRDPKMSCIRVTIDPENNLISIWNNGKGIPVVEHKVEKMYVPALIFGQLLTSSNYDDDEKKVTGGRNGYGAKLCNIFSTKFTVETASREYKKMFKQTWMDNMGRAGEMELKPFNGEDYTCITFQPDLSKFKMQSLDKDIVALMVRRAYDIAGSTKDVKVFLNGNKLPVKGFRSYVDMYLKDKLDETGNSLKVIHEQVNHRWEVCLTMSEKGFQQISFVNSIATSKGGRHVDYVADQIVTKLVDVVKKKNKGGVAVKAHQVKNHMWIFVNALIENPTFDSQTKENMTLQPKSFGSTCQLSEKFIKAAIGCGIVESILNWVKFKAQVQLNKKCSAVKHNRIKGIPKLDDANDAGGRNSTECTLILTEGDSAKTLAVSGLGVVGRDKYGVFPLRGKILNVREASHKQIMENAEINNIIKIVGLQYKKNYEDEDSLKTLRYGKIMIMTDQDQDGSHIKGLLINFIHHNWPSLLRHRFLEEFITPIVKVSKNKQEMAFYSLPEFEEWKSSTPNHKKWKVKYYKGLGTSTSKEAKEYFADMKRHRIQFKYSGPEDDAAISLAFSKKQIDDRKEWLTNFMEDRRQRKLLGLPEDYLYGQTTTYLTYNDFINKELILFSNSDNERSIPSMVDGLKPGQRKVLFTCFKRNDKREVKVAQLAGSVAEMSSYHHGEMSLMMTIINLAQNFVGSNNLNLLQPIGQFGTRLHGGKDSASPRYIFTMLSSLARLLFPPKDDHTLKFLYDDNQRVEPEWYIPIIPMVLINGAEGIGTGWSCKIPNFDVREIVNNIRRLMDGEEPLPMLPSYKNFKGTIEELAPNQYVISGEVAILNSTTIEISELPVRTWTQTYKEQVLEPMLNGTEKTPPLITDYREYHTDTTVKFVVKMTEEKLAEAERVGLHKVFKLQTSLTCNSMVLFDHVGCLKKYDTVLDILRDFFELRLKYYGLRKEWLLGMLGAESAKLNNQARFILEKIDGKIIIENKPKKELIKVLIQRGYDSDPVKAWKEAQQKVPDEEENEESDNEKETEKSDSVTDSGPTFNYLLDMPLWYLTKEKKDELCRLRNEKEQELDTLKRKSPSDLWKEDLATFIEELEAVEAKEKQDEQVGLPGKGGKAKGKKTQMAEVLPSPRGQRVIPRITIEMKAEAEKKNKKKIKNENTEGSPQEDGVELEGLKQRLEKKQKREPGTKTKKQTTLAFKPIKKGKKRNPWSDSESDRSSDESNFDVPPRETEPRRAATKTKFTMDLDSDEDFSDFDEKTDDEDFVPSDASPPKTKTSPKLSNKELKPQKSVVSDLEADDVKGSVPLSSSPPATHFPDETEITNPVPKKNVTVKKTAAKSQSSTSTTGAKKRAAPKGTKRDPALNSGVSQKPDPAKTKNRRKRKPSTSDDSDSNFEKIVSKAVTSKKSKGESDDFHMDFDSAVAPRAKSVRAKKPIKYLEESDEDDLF

## CC(C)(C)Nc1c(-c2ccc(C(=O)O)cc2)nc2ccccn12
[1]
  Activity: 49.29%
[2]
  Activity: Active
[3]
  Activity: 10.07%
[4]
  Activity: Active
[5]
  Activity: 5.56%
[6]
  inhibition: Active
[7]
  CC50: 30 µM
[8]
  viability at 48 h, 100 µM: 75%
[9]
  viability at 48 h, 100 µM: < 50%
[10]
  Activity: 9.92%
[11]
  Activity: 20%
[12]
  Activity: 40%
[13]
  Activity: 21.52%
[14]
  Ki: 75 µM
[15]
  Activity: 36.64%
[16]
  inhibition: Active
[17]
  Activity: Active
[18]
  inhibition: inactive
[19]
  Activity: 34.64%
[20]
  inhibition (INH): Dose-dependent effect
[21]
  inhibition: inactive
[22]
  Activity: 80%
[23]
  inhibition: Active
[24]
  Activity: Active
[25]
  Activity: 14.16%
